Here are results for 15 compounds from ChEMBL document CHEMBL1134268, “Synthesis and biological evaluation of tropane-like 1-[2-[bis(4-fluorophenyl)methoxy]ethyl]-4-(3-phenylpropyl)piperazine (GBR 12909) analogues” (J Med Chem, 2001).

Test [1] concerns the target Sodium-dependent dopamine transporter (Rattus norvegicus, UniProt P23977). The experiment in a line: Binding affinity against Dopamine transporter using [125]RTI-55.
In test [2] the target is T1, Muscarinic acetylcholine receptor M1 (Rattus norvegicus, UniProt P08482).
T1 sequence (P08482 whole entry): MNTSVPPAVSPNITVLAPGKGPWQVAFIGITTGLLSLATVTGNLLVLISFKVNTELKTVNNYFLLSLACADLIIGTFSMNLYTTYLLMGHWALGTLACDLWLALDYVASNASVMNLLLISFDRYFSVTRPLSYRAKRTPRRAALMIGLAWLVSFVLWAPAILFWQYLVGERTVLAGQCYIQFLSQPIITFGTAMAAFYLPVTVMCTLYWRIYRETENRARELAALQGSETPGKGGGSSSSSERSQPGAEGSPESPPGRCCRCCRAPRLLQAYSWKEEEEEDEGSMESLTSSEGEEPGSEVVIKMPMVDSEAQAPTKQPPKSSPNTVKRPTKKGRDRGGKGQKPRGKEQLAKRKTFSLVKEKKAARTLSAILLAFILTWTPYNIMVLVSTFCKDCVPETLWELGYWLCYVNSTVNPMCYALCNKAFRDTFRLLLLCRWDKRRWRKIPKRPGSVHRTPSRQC
The experiment in a line: Binding affinity against Muscarinic receptor from rat brain membranes using [3H]pirenzepine. The essentials:
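Male Sprague-Dawley rat brain P2 membranes (without cerebellum and brainstem), 300 μg protein, with 5 nM [3H]pirenzepine and 5 mM MgCl2 in 50 mM Tris-HCl pH 7.4, for 60 min at 37 °C. Nonspecific binding was defined with 10 μM QNB. Nine ligand concentrations (1 nM-10 μM or 10 nM-100 μM) were tested.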

The species entered for test [3] is Rattus norvegicus. The experiment in a line: Inhibition of Dopamine reuptake from rat caudate using [3H]DA. Format: functional. The essentials: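 Rat caudate synaptosomes were prepared by homogenization in ice-cold 10% sucrose, and the 1000g supernatant was used. Incubation was with 2 nM [3H]DA (final) in Krebs-phosphate buffer pH 7.4 containing ascorbic acid (1 mg/mL) and pargyline (50 μM), for 20 min at 25 °C. Nonspecific uptake was defined with 1 μM of a DAT inhibitor. Filtration was followed by counting of retained tritium.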

The target of test [4] is Sodium-dependent serotonin transporter (Rattus norvegicus, UniProt P31652). The experiment in a line: Binding affinity against serotonin transporter using [125]RTI-55.
In test [5] the target is Monoamine transporters; serotonin & dopamine (Rattus norvegicus) (UniProt P31652+P23977). The test can be described thus: Ratio of binding affinity against Dopamine to that of serotonin transporter. It counts as protein assay.
Test [6] is filed under the species Rattus norvegicus. The experiment in a line: Inhibition of 5-HT reuptake from whole rat brain minus cerebellum using [3H]5-HT.

Chain of Sodium-dependent serotonin transporter (P31652 whole entry): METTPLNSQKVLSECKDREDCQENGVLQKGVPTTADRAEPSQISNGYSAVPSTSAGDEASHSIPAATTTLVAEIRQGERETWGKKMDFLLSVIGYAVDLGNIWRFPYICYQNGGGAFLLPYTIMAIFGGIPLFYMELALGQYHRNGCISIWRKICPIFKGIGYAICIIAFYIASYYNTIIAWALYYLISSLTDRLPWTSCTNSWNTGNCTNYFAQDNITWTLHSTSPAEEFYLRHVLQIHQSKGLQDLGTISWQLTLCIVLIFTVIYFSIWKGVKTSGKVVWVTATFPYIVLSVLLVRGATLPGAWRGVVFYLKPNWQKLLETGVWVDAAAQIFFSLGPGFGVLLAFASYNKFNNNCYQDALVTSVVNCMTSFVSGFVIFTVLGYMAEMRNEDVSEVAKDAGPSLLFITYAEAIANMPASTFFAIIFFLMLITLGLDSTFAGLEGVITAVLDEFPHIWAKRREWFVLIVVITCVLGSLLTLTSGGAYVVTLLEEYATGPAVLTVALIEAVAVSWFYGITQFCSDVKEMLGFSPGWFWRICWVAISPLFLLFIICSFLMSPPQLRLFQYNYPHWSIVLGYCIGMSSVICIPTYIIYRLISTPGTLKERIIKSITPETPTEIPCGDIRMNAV
Chain of Sodium-dependent dopamine transporter (P23977 whole entry): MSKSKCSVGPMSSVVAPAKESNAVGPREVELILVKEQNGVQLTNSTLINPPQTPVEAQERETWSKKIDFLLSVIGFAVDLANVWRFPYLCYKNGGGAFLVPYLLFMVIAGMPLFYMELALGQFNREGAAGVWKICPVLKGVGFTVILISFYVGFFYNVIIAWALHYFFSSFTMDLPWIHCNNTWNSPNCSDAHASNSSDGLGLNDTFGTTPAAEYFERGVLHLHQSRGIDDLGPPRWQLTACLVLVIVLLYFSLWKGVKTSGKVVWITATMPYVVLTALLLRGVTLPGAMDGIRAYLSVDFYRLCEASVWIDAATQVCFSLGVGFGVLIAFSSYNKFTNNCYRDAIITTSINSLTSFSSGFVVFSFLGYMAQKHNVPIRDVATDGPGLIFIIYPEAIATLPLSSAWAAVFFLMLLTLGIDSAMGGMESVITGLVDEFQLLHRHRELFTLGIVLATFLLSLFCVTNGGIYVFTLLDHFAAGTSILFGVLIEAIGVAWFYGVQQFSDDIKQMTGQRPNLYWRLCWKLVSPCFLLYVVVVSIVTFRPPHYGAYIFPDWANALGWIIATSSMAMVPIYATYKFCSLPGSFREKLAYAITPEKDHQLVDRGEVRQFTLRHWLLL
Chain of Monoamine transporters; serotonin & dopamine (Rattus norvegicus) (P23977 whole entry, looked up): as the sequence (P23977 whole entry) above
Chain of Monoamine transporters; serotonin & dopamine (Rattus norvegicus) (P31652 whole entry, looked up): as the sequence (P31652 whole entry) above

For `CN1C2CCC1CC(=CC(=O)NC(c1ccccc1)c1ccccc1)C2`, the Ki in test [1] was 2300 nM; in test [2], 1700 nM; in test [3] it was 880 nM; in test [4], 78000 nM; in test [6], 60000 nM. The Ratio in test [5] was found to be 34.

As to `Fc1ccc(C(OCC[C@H]2C[C@H]3CC[C@@H](C2)N3CCCc2ccccc2)c2ccc(F)cc2)cc1`, the inhibition constant (Ki) in test [1] was 19000 nM; in test [2] it was 170 nM; in test [3] it was 78 nM; in test [4] it was 79 nM; in test [6], 430 nM. Also, the Ratio in test [5] amounted to 4.

On to `c1ccc(CCCN2[C@@H]3CC[C@H]2C[C@@H](CCOC(c2ccccc2)c2ccccc2)C3)cc1`, for which the Ki in test [1] is 28000 nM; in test [2], 78 nM; in test [3], 120 nM; in test [4], 170 nM; in test [6], 570 nM. Besides, the Ratio in test [5] was 6.

In the case of `CN1C2CCC1CC(CC(=O)NC(c1ccc(F)cc1)c1ccc(F)cc1)C2` (stereo not drawn), the Ki in test [1] was found to be 3400 nM; in test [2], 1200 nM; in test [3], 1800 nM; in test [4] it was 69000 nM; in test [6], 60000 nM. Besides, in test [5], the Ratio was determined as 20.

For `CN1C2CCC1CC(CCOC(c1ccc(F)cc1)c1ccc(F)cc1)C2` (stereo not drawn), the inhibitory constant (Ki) in test [1] was determined as 52000 nM; in test [2], 130 nM; in test [3] it was 80 nM; in test [4] it was 4100 nM. The Ratio in test [5] was found to be 79.

As to `c1ccc(CCCN2CCN(CCOC(c3ccccc3)c3ccccc3)CC2)cc1`, the Ki in test [3] was 3.7 nM; in test [6], 290 nM.

As to `CN1[C@@H]2CC[C@H]1C[C@@H](CC(=O)NC(c1ccccc1)c1ccccc1)C2`, the Ki in test [1] was 30000 nM; in test [2] it was 1200 nM; in test [3], 7900 nM; in test [4], 120000 nM; in test [6], 100000 nM. In test [5], the Ratio is 4.

Regarding `CN1C2CCC1CC(CCNC(c1ccccc1)c1ccccc1)C2` (stereo not drawn), the inhibition constant Ki in test [1] was determined as 3800 nM; in test [2], 340 nM; in test [3], 1100 nM; in test [4], 43000 nM; in test [6], 14000 nM. In addition, in test [5], the Ratio is 11.

With `CN1C2CCC1CC(=CCOC(c1ccccc1)c1ccccc1)C2`, the Ki in test [2] turned out to be 94 nM; in test [3], 190 nM; in test [4] it was 8300 nM; in test [6], 8100 nM. For the same compound, in test [5], the Ratio is 64.

On to `CN1[C@@H]2CC[C@H]1C[C@@H](CCNC(c1ccc(F)cc1)c1ccc(F)cc1)C2`, for which the Ki in test [2] turned out to be 630 nM; in test [3], 160 nM; in test [4] it was 30000 nM; in test [6], 7100 nM. The Ratio in test [5] was found to be 111.

As for `Fc1ccc(C(OCCN2CCN(CCCc3ccccc3)CC2)c2ccc(F)cc2)cc1` [VANOXERINE], the inhibition constant Ki in test [3] was 4.3 nM; in test [6], 73 nM.

Take `CN1C2CCC1CC(=CC(=O)NC(c1ccc(F)cc1)c1ccc(F)cc1)C2`: the Ki stood at 2500 nM in test [2], 240 nM in test [3], 19000 nM in test [4] and 17000 nM in test [6]. Besides, in test [5], the Ratio turned out to be 38.

On to `CN1C2CCC1CC(=CCOC(c1ccc(F)cc1)c1ccc(F)cc1)C2`, for which the Ki in test [1] turned out to be 19000 nM; in test [2], 200 nM; in test [3] it was 35 nM; in test [4] it was 3600 nM; in test [6] it was 5000 nM. Besides, in test [5], the Ratio stood at 189.

Turning to `CN1[C@@H]2CC[C@H]1C[C@@H](CCOC(c1ccccc1)c1ccccc1)C2`, the Ki in test [2] is 56 nM; in test [3], 260 nM; in test [4] it was 15000 nM; in test [6], 12000 nM. Also, the Ratio in test [5] worked out at 54.

`CN1[C@@H]2CC[C@H]1C[C@@H](OC(c1ccccc1)c1ccccc1)C2` [BENZTROPINE]: the inhibition constant Ki turned out to be 130 nM in test [3] and 18500 nM in test [6].
